# Test results reported in ChEMBL document CHEMBL1133441, “Development of novel quinone phosphorodiamidate prodrugs targeted to DT-diaphorase” (2000).
# Key:
# BE = test: cytotoxic activity against human colon carcinoma BE cell lines.; type: functional
# In short: (§1)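 Clonogenic survival: exponentially growing cells suspended at 1.7-2 × 10^5 cells/mL in serum-free MEM/HEPES, exposed 2 h at 37 °C, 5% CO2 to five final drug concentrations (solvent ethanol or DMSO, at most 1%), washed, plated at 2-3 densities, grown 10 days. Crystal violet-stained colonies of ≥50 cells counted; LC99 from log surviving fraction vs concentration.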
# [1] = molecular target: NAD(P)H dehydrogenase [quinone] 1 (Homo sapiens) (UniProt P15559); test: Kinetic analysis using purified human DT-diaphorase.
# In short: (§2)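 Purified human DT-diaphorase (4.8 × 10-4 mg) with 1 mM NADH, 55 µM cytochrome c, 0.01 mM dithiothreitol in 0.05 M Tris pH 7.6; quinone in DMSO starts reaction. Run in triplicate at 25 °C, following cytochrome c reduction at 550 nm, no-enzyme background controls. Initial linear rates; KM and Vmax from Hanes plot.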
# [2] = molecular target: NAD(P)H dehydrogenase [quinone] 1 (Homo sapiens) (UniProt P15559); test: Ratio of Vmax and Km; set-up: unit not given here; in short: as §2
# HT-29 = test: cytotoxic activity against human colon carcinoma HT-29 cell lines.; type: functional; in short: as §1
# [3] = molecular target: NAD(P)H dehydrogenase [quinone] 1 (Homo sapiens) (UniProt P15559); test: Ratio of Kcat and Km; in short: as §2
# NAD(P)H dehydrogenase [quinone] 1 (Homo sapiens), sequence (P15559 whole entry): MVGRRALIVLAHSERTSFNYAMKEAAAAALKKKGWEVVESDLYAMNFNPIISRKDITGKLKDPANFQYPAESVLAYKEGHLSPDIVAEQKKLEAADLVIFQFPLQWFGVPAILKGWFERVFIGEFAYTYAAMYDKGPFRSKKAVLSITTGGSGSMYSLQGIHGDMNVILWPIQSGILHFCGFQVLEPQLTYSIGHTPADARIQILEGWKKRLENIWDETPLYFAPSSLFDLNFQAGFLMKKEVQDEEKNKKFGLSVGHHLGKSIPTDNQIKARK
Compound,LC99 (BE),k cat [1],Ratio [2],LC99 (HT-29),Ratio [3]
Cn1c(COP(N)(=O)N(CCCl)CCCl)nc2c1C(=O)C=CC2=O (stereo not drawn),300 µM,41 s⁻¹,0.4,220 µM,4.5
CC(=O)OCC1=CC(=O)c2ccccc2C1=O,22 µM,280 s⁻¹,1.4,64 µM,1.6
CN(CCBr)P(=O)(OCC1=CC(=O)c2ccccc2C1=O)N(C)CCBr,1.2 µM,115 s⁻¹,1.1,4.5 µM,1.3
CSC1=C(COP(N)(=O)N(CCCl)CCCl)C(=O)c2ccccc2C1=O (stereo not drawn),5.9 µM,72 s⁻¹,1.1,4.2 µM,1.2
CC1=C(COP(=O)(N(C)CCBr)N(C)CCBr)C(=O)c2ccccc2C1=O,0.44 µM,180 s⁻¹,0.44,1.5 µM,0.5
NP(=O)(OCC1=CC(=O)c2ccccc2C1=O)N(CCBr)CCBr (stereo not drawn),4.6 µM,46 s⁻¹,2,7.8 µM,2.2
CN(CCCl)P(=O)(OCC1=CC(=O)c2ccccc2C1=O)N(C)CCCl,2.8 µM,190 s⁻¹,1.2,4.5 µM,1.4
NP(=O)(OCC1=CC(=O)c2ccccc2C1=O)N(CCCl)CCCl (stereo not drawn),13 µM,51 s⁻¹,1.8,11 µM,2
CC1=C(COP(N)(=O)N(CCCl)CCCl)C(=O)c2ccccc2C1=O (stereo not drawn),1 µM,78 s⁻¹,0.76,2.1 µM,8.6
CC1=CC(=O)c2ccccc2C1=O,,700 s⁻¹,0.5,,5.8
NP(=O)(OCC1=C(Br)C(=O)c2ccccc2C1=O)N(CCCl)CCCl (stereo not drawn),3.3 µM,97 s⁻¹,2.7,4.1 µM,3
O=C1C=C(COP(=O)(NCCCl)NCCCl)C(=O)c2ccccc21,7.8 µM,88 s⁻¹,2.1,14 µM,2.3
Cn1c(COP(N)(=O)N(CCBr)CCBr)nc2c1C(=O)C=CC2=O (stereo not drawn),120 µM,66 s⁻¹,0.28,130 µM,3.1
NP(=O)(OCC1=CC(=O)c2ccccc2C1=O)N1CCOCC1 (stereo not drawn),72 µM,15 s⁻¹,0.83,89 µM,0.16
CC1=C(COP(N)(=O)N(CCBr)CCBr)C(=O)c2ccccc2C1=O (stereo not drawn),1.2 µM,63 s⁻¹,0.81,1.7 µM,9.1
